From ChEMBL document CHEMBL3525994, “Lysosomal sequestration (trapping) of lipophilic amine (cationic amphiphilic) drugs in immortalized human hepatocytes (Fa2N-4 cells)” (Drug Metab Dispos, 2013) come the findings set out here.

Series [1] is described as follows: Drug uptake in lysosomes of human Fa2N-4 cells assessed as inhibition of LysoTracker Red fluorescence after 30 mins. It is filed as ADME, cell-based, Lysosome. The following applies: Fa2N-4, 0.5 h.
Series [2] can be described thus: Drug uptake in lysosomes of human Fa2N-4 cells assessed as inhibition of LysoTracker Red fluorescence at 500 uM after 30 mins relative to control. The class given is cell-based, Lysosome. The following applies: Fa2N-4 cells (lysosomes), probe LysoTracker Red. An outline of the steps: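 Fa2N-4 cells at 50,000/well on collagen, rinsed with PBS. Drug (methanol stock diluted in supplemented modified Chee's medium; final 1–500 μM) with LysoTracker Red 50 nM final, 30 min, 37°C, triplicate. Cells PBS-rinsed and solubilised in acetonitrile. Fluorescence read at ex 530/em 590 nm. Medium kept for LDH release.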

Series [3] is described as follows: Drug uptake in lysosomes of human Fa2N-4 cells assessed as cellular partitioning measured per 10^6 cells at 1 uM after 5 mins by LC-MS analysis. The class given is ADME, cell-based, Lysosome. The following applies: fa2n-4, 5 min. Summed up:
(§1)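 Fa2N-4 cells, plated at 50,000/well on collagen in MFE with 10% newborn calf serum, switched to serum-free medium after attachment and used 36–48 h after plating. Substrate 1 μM in serum-free MFE, 37±1°C. Cells and substrate solution preincubated apart 5 min, then combined (± ammonium chloride 50 mM, nigericin 10 μM plus monensin 20 μM, or co-drug). Stopped with ice-cold PBS, washed, lysed in acetonitrile with internal standard, quantified by LC-MS/MS.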

The nature of series [4]: Drug uptake in lysosomes of human Fa2N-4 cells assessed as cellular partitioning measured per 10^6 cells at 1 uM after 5 mins by LC-MS analysis in presence of ammonium chloride. The following applies: fa2n-4, 5 min. The class given is ADME, cell-based, Lysosome. Summed up:
as §1

A short description of series [5]: Drug uptake in lysosomes of human Fa2N-4 cells assessed as cellular partitioning at 1 uM preincubated with ammonium chloride followed by compound treatment measured after 5 mins by LC-MS analysis. The class given is ADME, cell-based, Lysosome. The following applies: fa2n-4, 5 min. An outline of the steps:
(§2)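 Inhibitor is ammonium chloride 50 mM or chloroquine 200 μM. Three orders of addition: added together with substrate; added 5 min before substrate and left in; or added 5 min before substrate, then cells washed before substrate. Stopped with ice-cold PBS, acetonitrile lysis with internal standard, LC-MS/MS.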

The nature of series [6]: Drug uptake in lysosomes of human Fa2N-4 cells assessed as cellular partitioning at 1 uM after 5 mins by LC-MS analysis in presence of astemizole. The class given is ADME, cell-based, Lysosome. The following applies: fa2n-4, 5 min. An outline of the steps: as §1
Series [7] is described as follows: Drug uptake in lysosomes of human Fa2N-4 cells assessed as cellular partitioning at 1 uM after 5 mins by LC-MS analysis in presence of ammonium chloride, nigericin and monensin. It is filed as ADME, cell-based, Lysosome. The following applies: fa2n-4, 5 min. An outline of the steps: as §1
Series [8] can be described thus: Drug uptake in lysosomes of human Fa2N-4 cells assessed as cellular partitioning at 1 uM after 5 mins by LC-MS analysis in presence of atorvastatin. It is filed as ADME, cell-based, Lysosome. The following applies: fa2n-4, 5 min. Summed up: as §1
The nature of series [9]: Drug uptake in lysosomes of human Fa2N-4 cells assessed as cellular partitioning at 1 uM preincubated with ammonium chloride for 5 mins followed by media washout and compound treatment measured after 5 mins by LC-MS analysis. It is filed as ADME, cell-based, Lysosome. The following applies: fa2n-4, 5 min. An outline of the steps: as §2
The nature of series [10]: Drug uptake in lysosomes of human Fa2N-4 cells assessed as cellular partitioning at 1 uM after 5 mins by LC-MS analysis in presence of chloroquine. It is filed as ADME, cell-based, Lysosome. The following applies: fa2n-4, 5 min. An outline of the steps:
as §2

Series [11] in a line: Drug uptake in lysosomes of human Fa2N-4 cells assessed as cellular partitioning at 1 uM co-incubated with chloroquine for 5 mins by LC-MS analysis. The class given is ADME, cell-based, Lysosome. The following applies: fa2n-4, 5 min. An outline of the steps: as §2
Series [12] is described as follows: Drug uptake in lysosomes of human Fa2N-4 cells assessed as cellular partitioning at 1 uM after 5 mins by LC-MS analysis in presence of ammonium chloride. It is filed as ADME, cell-based, Lysosome. The following applies: fa2n-4, 5 min. An outline of the steps: as §1
Series [13] in a line: Drug uptake in lysosomes of human Fa2N-4 cells assessed as cellular partitioning at 1 uM up to 10 mins by LC-MS analysis. It is filed as ADME, cell-based, Lysosome. The following applies: fa2n-4, 10 min. Summed up: as §1
Series [14] is described as follows: Drug uptake in lysosomes of human Fa2N-4 cells assessed as cellular partitioning at 1 uM after 5 mins by LC-MS analysis in presence of diclofenac. It is filed as ADME, cell-based, Lysosome. The following applies: fa2n-4, 5 min. An outline of the steps:
as §1

Series [15] can be described thus: Drug uptake in lysosomes of human Fa2N-4 cells assessed as cellular partitioning at 1 uM after 5 mins by LC-MS analysis in presence of nigericin and monensin. It is filed as ADME, cell-based, Lysosome. The following applies: fa2n-4, 5 min. Summed up:
as §1

Series [16] in a line: Drug uptake in lysosomes of human Fa2N-4 cells assessed as cellular partitioning at 1 uM after 5 mins by LC-MS analysis in presence of rifampin. It is filed as ADME, cell-based, Lysosome. The following applies: fa2n-4, 5 min. Summed up: as §1
Series [17] is described as follows: Drug uptake in lysosomes of human Fa2N-4 cells assessed as cellular partitioning at 1 uM co-incubated with ammonium chloride for 5 mins by LC-MS analysis. It is filed as ADME, cell-based, Lysosome. The following applies: fa2n-4, 5 min. An outline of the steps: as §1
The nature of series [18]: Drug uptake in lysosomes of human Fa2N-4 cells assessed as cellular partitioning at 1 uM preincubated with chloroquine for 5 mins followed by media washout and compound treatment measured after 5 mins by LC-MS analysis. The class given is ADME, cell-based, Lysosome. The following applies: fa2n-4, 5 min. Summed up:
as §2

Series [19] can be described thus: Drug uptake in lysosomes of human Fa2N-4 cells assessed as cellular partitioning at 1 uM after 5 mins by LC-MS analysis in presence of dextromethorphan. It is filed as ADME, cell-based, Lysosome. The following applies: fa2n-4, 5 min. Summed up:
as §1

Series [20] in a line: Drug uptake in lysosomes of human Fa2N-4 cells assessed as cellular partitioning at 1 uM preincubated with chloroquine followed by compound treatment measured after 5 mins by LC-MS analysis. The class given is ADME, cell-based, Lysosome. The following applies: fa2n-4, 5 min. Summed up:
as §2

The nature of series [21]: Drug uptake in lysosomes of human Fa2N-4 cells assessed as cellular partitioning at 1 uM after 5 mins by LC-MS analysis in presence of imipramine. The class given is ADME, cell-based, Lysosome. The following applies: fa2n-4, 5 min. Summed up: as §1
The nature of series [22]: Drug uptake in lysosomes of human Fa2N-4 cells assessed as cellular partitioning at 1 uM measured at 10 mins by LC-MS analysis in presence of ammonium chloride. The class given is ADME, cell-based, Lysosome. The following applies: fa2n-4, 10 min. Summed up: as §1

One may read the IC50 as the concentration needed to halve the response being measured. Take `CC(=O)Nc1ccc(O)cc1` [ACETAMINOPHEN]: in series [1], the IC50 was > 500 µM.

In general, inhibition refers to the change of the read-out against control, counted positive when it falls. As to `CCN(CC)Cc1cc(Nc2ccnc3cc(Cl)ccc23)ccc1O` [AMODIAQUINE], the IC50 in [1] was > 500 µM. In series [2], the inhibition at 0.5 h, 500 µM was > 25%.

On to `COc1ccc(CCN2CCC(Nc3nc4ccccc4n3Cc3ccc(F)cc3)CC2)cc1` [ASTEMIZOLE], for which the IC50 in [1] was 110 µM.

For `CC(C)c1c(C(=O)Nc2ccccc2)c(-c2ccccc2)c(-c2ccc(F)cc2)n1CC[C@@H](O)C[C@@H](O)CC(=O)O` [ATORVASTATIN], the Drug uptake was < 11 pmol in series [3] and 34 pmol in series [4]. In [1], the IC50 is > 500 µM.

As to `O=C(O)COCCN1CCN(C(c2ccccc2)c2ccc(Cl)cc2)CC1` (stereo not given) [CETIRIZINE], the IC50 in [1] is > 500 µM.

`CCN(CC)CCCC(C)Nc1ccnc2cc(Cl)ccc12` (stereo not given) [CHLOROQUINE]: the IC50 in series [1] is 220 µM.

In the case of `CNCCCN1c2ccccc2CCc2ccccc21` [DESIPRAMINE], the IC50 in series [1] stood at 220 µM.

For `COc1ccc2c(c1)[C@]13CCCC[C@@H]1[C@H](C2)N(C)CC3` [DEXTROMETHORPHAN], the IC50 in [1] is > 500 µM. Moreover, the inhibition at 0.5 h, 500 µM in series [2] was > 25%.

For `O=C(O)Cc1ccccc1Nc1c(Cl)cccc1Cl` [DICLOFENAC], the IC50 in series [1] was > 500 µM.

Take `C#Cc1cccc(Nc2ncnc3cc(OCCOC)c(OCCOC)cc23)c1` [ERLOTINIB]: the IC50 in series [1] was > 500 µM.

For `OC(Cn1cncn1)(Cn1cncn1)c1ccc(F)cc1F` [FLUCONAZOLE], the IC50 in series [1] was > 500 µM.

Regarding `CNCCC(Oc1ccc(C(F)(F)F)cc1)c1ccccc1` (stereo not given) [FLUOXETINE], in series [1], the IC50 worked out at 150 µM.

With `CC(C)n1c(/C=C/C(O)CC(O)CC(=O)O)c(-c2ccc(F)cc2)c2ccccc21` (stereo not given) [FLUVASTATIN], the IC50 in series [1] was > 500 µM.

On to `CC(C)Cc1ccc(C(C)C(=O)O)cc1` (stereo not given) [IBUPROFEN], for which the IC50 in series [1] is > 500 µM.

For `CN(C)CCCN1c2ccccc2CCc2ccccc21` [IMIPRAMINE], the IC50 in [1] came out at 260 µM.

As to `CC(C(=O)O)c1cccc(C(=O)c2ccccc2)c1` (stereo not given) [KETOPROFEN], the IC50 in [1] is > 500 µM.

Consider `O=C(c1ccccc1)c1ccc2n1CCC2C(=O)O` (stereo not given) [KETOROLAC], for which the IC50 in series [1] is > 500 µM.

For `CC(CCc1ccccc1)NCC(O)c1ccc(O)c(C(N)=O)c1` (stereo not given) [LABETALOL], in series [1], the IC50 was > 500 µM. Moreover, the inhibition at 0.5 h, 500 µM in series [2] is > 25%.

In the case of `CS(=O)(=O)CCNCc1ccc(-c2ccc3ncnc(Nc4ccc(OCc5cccc(F)c5)c(Cl)c4)c3c2)o1` [LAPATINIB], in series [1], the IC50 turned out to be 380 µM.

Turning to `COC(=O)C1=C(C)NC(C)=C(C(=O)OC)C1c1ccccc1[N+](=O)[O-]` [NIFEDIPINE], the IC50 in series [1] was > 500 µM.

With `Fc1ccc([C@@H]2CCNC[C@H]2COc2ccc3c(c2)OCO3)cc1` [PAROXETINE], the IC50 in [1] came to 130 µM.

Turning to `CC[C@H](C)C(=O)O[C@H]1C[C@H](O)C=C2C=C[C@H](C)[C@H](CC[C@@H](O)C[C@@H](O)CC(=O)O)[C@H]21` [PRAVASTATIN], the IC50 in series [1] is > 500 µM.

In the case of `CC(C)NCC(O)COc1cccc2ccccc12` (stereo not given) [PROPRANOLOL], the Drug uptake is given as 189 pmol in series [3]; “Not Active” in series [5]; “Not Active” in series [6]; “Not Active” in series [7]; “Active” in series [8]; “Active” in [9]. The Drug uptake result in series [10] is “Not Active”; in [11], “Not Active”; in series [12], “Not Active”; in series [13] it was “Not Active”; in [14] it was “Active”; in series [15] it was “Not Active”. Further, the Drug uptake result in [16] is “Active”; in [17] it was “Not Active”; in series [18], “Not Active”; in series [19] it was “Not Active”; in [20], “Not Active”; in series [4], “Not Active”. Moreover, the Drug uptake entry in series [21] and in series [22] was “Not Active” throughout.

Consider `CCN1CCC[C@H]1CNC(=O)c1c(O)c(Cl)cc(Cl)c1OC` [RACLOPRIDE], for which the half-inhibitory concentration (IC50) in series [1] was > 500 µM.

Turning to `CC(C)c1nc(N(C)S(C)(=O)=O)nc(-c2ccc(F)cc2)c1/C=C/[C@@H](O)C[C@@H](O)CC(=O)O` [ROSUVASTATIN], the IC50 in series [1] was > 500 µM.

Take `CN1C(C(=O)Nc2ccccn2)=C(O)c2sccc2S1(=O)=O` [TENOXICAM]: in [1], the IC50 is > 500 µM.
